Measurements from ChEMBL document CHEMBL1155883, “5-Alkyl-6-benzyl-2-(2-oxo-2-phenylethylsulfanyl)pyrimidin-4(3H)-ones, a series of anti-HIV-1 agents of the dihydro-alkoxy-benzyl-oxopyrimidine family with peculiar structure-activity relationship profile” (J Med Chem, 2008).

Experiments:
[1] = tested on: Human immunodeficiency virus 1; test: Antiviral activity against HIV1 isolates with reverse transcriptase K103N mutation in human MT4 cells assessed as inhibition of virus-induced cytopathogenicity by MTT assay; type: functional, organism-based; conditions: Human immunodeficiency virus 1, MT4
In short: (§1)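 MT-4 lymphoid cells infected with HIV-1 carrying RT K103N, Y181C or Y188L, in the presence of different drug concentrations. Viable cells counted at day 5 postinfection by MTT colorimetric assay. EC50 is the concentration that inhibits 50% of the HIV-induced cytopathic effect.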

[2] = tested on: Human immunodeficiency virus 1; test: Antiviral activity against HIV1 NL4-3 in human MT4 cells assessed as inhibition of virus-induced cytopathogenicity by MTT assay; type: functional, organism-based; conditions: Human immunodeficiency virus 1, NL4-3, MT4
In short: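 MT-4 lymphoid cells infected with wild-type HIV-1 NL4-3 in the presence of a range of compound concentrations. Viable cells were counted by MTT colorimetric read-out at day 5 post-infection. EC50 is the concentration giving 50% protection from virus-induced cytopathic effect. Means ± SD from at least two or three experiments.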

[3] = tested on: Human immunodeficiency virus 1; test: Resistance index, ratio of EC50 for drug-resistant HIV1 isolate with reverse transcriptase Y188L mutation to EC50 for wild type HIV1 NL4-3; type: functional
In short: (§2)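 Fold resistance is the EC50 against the K103N, Y181C or Y188L mutant strain divided by the EC50 against wt NL4-3. Each EC50 is from MT-4 cells infected in the presence of different drug concentrations, with viability read by MTT at day 5 postinfection.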

[4] = tested on: Human immunodeficiency virus type 1 reverse transcriptase (Human immunodeficiency virus 1), Q72547 [Y181I]
[5] = Cytotoxicity against human MT4 cells by MTT assay; type: cell-based
In short: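 Mock-infected MT-4 cells were exposed to a range of compound concentrations. Viability was read by MTT at day 5. CC50 is the concentration that kills 50% of uninfected cells. The top concentration was limited by compound precipitation in culture medium. Means ± SD from at least two or three experiments.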

[6] = tested on: Human immunodeficiency virus 1; test: Antiviral activity against HIV1 isolates with reverse transcriptase Y181C mutation in human MT4 cells assessed as inhibition of virus-induced cytopathogenicity by MTT assay; type: functional, organism-based; conditions: Human immunodeficiency virus 1, MT4; in short: as §1
[7] = tested on: Human immunodeficiency virus 1; test: Antiviral activity against HIV1 isolates with reverse transcriptase Y188L mutation in human MT4 cells assessed as inhibition of virus-induced cytopathogenicity by MTT assay; type: functional, organism-based; conditions: Human immunodeficiency virus 1, MT4; in short: as §1
[8] = tested on: Human immunodeficiency virus 1; test: Resistance index, ratio of EC50 for drug-resistant HIV1 isolate with reverse transcriptase K103N mutation to EC50 for wild type HIV1 NL4-3; type: functional; in short: as §2
[9] = Selectivity index, ratio of CC50 for human MT4 cells to EC50 for HIV1 NL4-3; type: toxicity, cell-based; conditions: read-out: Ratio CC50/EC50
In short: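 Computed as CC50/EC50. CC50 comes from MTT viability of mock-infected MT-4 cells and EC50 from MTT protection of NL4-3-infected MT-4 cells, both read at day 5.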

[10] = tested on: Human immunodeficiency virus 1; test: Resistance index, ratio of ID50 for reverse transcriptase L100I mutant to IC50 for wild-type HIV1 reverse transcriptase
In short: (§3)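 Recombinant wt and K103N, L100I or Y181I HIV-1 RT (>95% pure), 2-4 nM. RNA-dependent DNA polymerase assay on 0.5 µg poly(rA)/oligo(dT) 10:1 (0.3 µM 3'-OH ends) with 10 µM [3H]-dTTP and 8% final DMSO. Aliquots taken every 2 min. Inhibitor range 0.2-5× ID50, fitted to a noncompetitive model. Fold resistance is mutant ID50 divided by wt ID50.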

[11] = target: Human immunodeficiency virus type 1 reverse transcriptase (Human immunodeficiency virus 1) (UniProt Q72547)
[12] = tested on: Human immunodeficiency virus 1; test: Resistance index, ratio of EC50 for drug-resistant HIV1 isolate with reverse transcriptase Y181C mutation to EC50 for wild type HIV1 NL4-3; type: functional; in short: as §2
[13] = tested on: Human immunodeficiency virus type 1 reverse transcriptase (Human immunodeficiency virus 1), Q72547 [L100I]
[14] = tested on: Human immunodeficiency virus type 1 reverse transcriptase (Human immunodeficiency virus 1), Q72547 [K103N]
[15] = tested on: Human immunodeficiency virus 1; test: Resistance index, ratio of ID50 for reverse transcriptase Y181I mutant to IC50 for wild-type HIV1 reverse transcriptase; in short: as §3
[16] = tested on: Human immunodeficiency virus 1; test: Resistance index, ratio of ID50 for reverse transcriptase K103N mutant to IC50 for wild-type HIV1 sreverse transcriptase; in short: as §3

Compound	EC50 [1]	EC50 [2]	Ratio EC50 [3]	ID50 [4]	CC50 [5]	EC50 [6]	EC50 [7]	Ratio EC50 [8]	selectivity ratio [9]	Ratio [10]	ID50 [11]	Ratio EC50 [12]	ID50 [13]	ID50 [14]	Ratio [15]	Ratio [16]
CCc1c(Cc2c(F)cccc2Cl)nc(SCC(=O)c2ccccc2)[nH]c1=O	1.2 µM	0.012 µM	782	> 40 µM	> 12 µM	0.39 µM	9.38 µM	100	> 1000	1210	0.008 µM	32	9.7 µM	> 40 µM		
CCc1c(Cc2c(Cl)cccc2Cl)nc(SCC(=O)c2ccc(F)cc2)[nH]c1=O	4.7 µM	0.007 µM	5186	0.24 µM	> 55 µM	0.49 µM	36.3 µM	671	> 7860	43	0.042 µM	70	1.82 µM	1.79 µM	6	43
CCc1c(Cc2c(Cl)cccc2Cl)nc(SCC(=O)c2ccccc2)[nH]c1=O	1.2 µM	0.007 µM	714	0.33 µM	> 52 µM	0.046 µM	5 µM	171	> 7430	50	0.071 µM	7	3.54 µM	1.88 µM	5	26
CC(C)c1c(Cc2c(F)cccc2Cl)nc(SCC(=O)c2ccccc2)[nH]c1=O	3.29 µM	0.005 µM	1540	> 40 µM	> 12 µM	0.21 µM	7.7 µM	658	> 2400	1300	0.001 µM	42	1.3 µM	4.5 µM		4500
COc1ccc(CCSc2nc(Cc3c(Cl)cccc3Cl)c(C)c(=O)[nH]2)cc1		< 0.00014 µM	49286		> 57 µM			6214	> 407000						58	123
CC(C)c1c(Cc2c(Cl)cccc2Cl)nc(SCC(=O)c2ccccc2)[nH]c1=O	5.1 µM	0.004 µM	1375	16.8 µM	> 56 µM	0.11 µM	5.5 µM	1275	> 14000	326	0.031 µM	27	10.1 µM	27.7 µM	542	894
Cc1c(Cc2c(Cl)cccc2Cl)nc(SCC(=O)c2ccccc2)[nH]c1=O	3.79 µM	0.038 µM	232	1.38 µM	> 60 µM	0.48 µM	8.82 µM	100	> 1580	34	0.23 µM	13	7.8 µM	12 µM	6	53
COc1ccc(C(=O)CSc2nc(Cc3c(F)cccc3F)c(C(C)C)c(=O)[nH]2)cc1	17.5 µM	0.002 µM	7350	> 40 µM	33 µM	0.067 µM	14.7 µM	8750	16500		0.026 µM	33	> 40 µM	37.3 µM		1440
